Published values of several laboratories.
Cell line: HT-29
Effect on: cell growth or viability

CCN(CC)CCNC(=O)c1c(C)[nH]c(/C=C2\C(=O)Nc3ccc(F)cc32)c1C — inhibition (30 µM): 59.5%
Cn1c(=O)c(NN=C2C(=O)Nc3ccc(F)cc32)nc2ccccc21 — inhibition (30 µM): 48.1%
COc1cccc(Oc2ccccc2NC(=O)CNC(=O)c2cccc3ccccc23)c1 — GI50 (SRB; 48 h): 0.11 µM
CC/C(=C(\c1ccccc1)c1ccc(OCCN(C)C)cc1)c1ccccc1 — EC90 (ATP luminescence; 72 h): 8.4 µM
S=C([S][Au-][P+](CCCCCC[P+]([Au-][S]C(=S)n1cccn1)(c1ccccc1)c1ccccc1)(c1ccccc1)c1ccccc1)n1cccn1 — GI50: 0.642 µM
COc1ccc(C(=O)/C=C/c2cc3c(cc2Br)OCO3)cc1S(N)(=O)=O — GI50 (SRB; 48 h): 1.9 µM
Cc1ccc2c(c1)C(=NNc1nc3ccccc3n(C)c1=O)C(=O)N2 — inhibition (30 µM): 47.6%
Cc1cc(C)n(C(=S)[S][Au][PH](CCCCCC[PH]([Au][S]C(=S)n2nc(C)cc2C)(c2ccccc2)c2ccccc2)(c2ccccc2)c2ccccc2)n1 — GI50: 0.458 µM
COc1ccc(C(=O)/C=C/c2cccc(Br)c2)cc1S(N)(=O)=O — GI50 (SRB; 48 h): 1.6 µM
